SENP1 FRET inh – blocks the human SENP1 SUMO protease catalytic domain; Q9P0U3; recombinant SENP1 catalytic domain, CyPet-SUMO1-YPet FRET cleavage; inhibition, % at 10 µM; actives 0.21% (n = 360,000); AID 624204;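 active means inhibition at least 30% at 10 µM, raw YFP signal under a set limit, fluorescence ratio 0.5 to 1.5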;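 further: 0% = enzyme with DMSO and 100% = no enzyme wells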
Target sequence (Q9P0U3 419-644 limits assumed): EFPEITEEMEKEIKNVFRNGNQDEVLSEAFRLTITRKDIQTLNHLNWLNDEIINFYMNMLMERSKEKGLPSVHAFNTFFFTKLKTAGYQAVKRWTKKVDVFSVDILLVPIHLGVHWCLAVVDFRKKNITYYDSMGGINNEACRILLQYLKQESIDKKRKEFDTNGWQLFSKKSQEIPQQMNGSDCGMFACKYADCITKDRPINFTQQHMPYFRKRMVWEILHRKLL
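Test system: human SENP1 catalytic domain; medium: Tris pH 8 buffer plus EDTA, NaCl, BME, BSA, NP40, catalase; incubation: 50 min reaction at room temperature; technique: FRET, CFP and YFP emission; controls: no-enzyme low control and enzyme-plus-DMSO high control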
FAS TE block – FAS thioesterase (human) inhibition; inhibition, % at 15 µM; actives 0.67% (n = 360,000); P49327; recombinant FAS-TE, OMFH fluorogenic substrate, fluorescence endpoint;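 active means compounds whose normalised, plate-corrected inhibition of enzyme fluorescence in the single-dose primary screen is 50% or more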;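 further: 0% = DMSO with enzyme and 100% = substrate without enzyme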
JMJD2C inh – blocks human GASC-1 demethylase activity. Q9H3R0. GST-JMJD2C(1-420) H3K9me3 demethylation, DELFIA europium. AID 2099. actives 0.069% (n = 330,000). inhibition, % at 2.35 µM;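 active means more than half of a compound's replicate wells show inhibition beyond 50%, single wells judged on their own value; inconclusive means some, but no more than half, of replicates pass 50% inhibition; inactive means no replicate passes 50% inhibition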;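 further: signal counts dimethyl H3K9 product captured on neutravidin plate; 0% = median of DMSO wells and 100% = 0.3 times that DMSO median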
Target sequence (Q9H3R0 1-420 limits assumed): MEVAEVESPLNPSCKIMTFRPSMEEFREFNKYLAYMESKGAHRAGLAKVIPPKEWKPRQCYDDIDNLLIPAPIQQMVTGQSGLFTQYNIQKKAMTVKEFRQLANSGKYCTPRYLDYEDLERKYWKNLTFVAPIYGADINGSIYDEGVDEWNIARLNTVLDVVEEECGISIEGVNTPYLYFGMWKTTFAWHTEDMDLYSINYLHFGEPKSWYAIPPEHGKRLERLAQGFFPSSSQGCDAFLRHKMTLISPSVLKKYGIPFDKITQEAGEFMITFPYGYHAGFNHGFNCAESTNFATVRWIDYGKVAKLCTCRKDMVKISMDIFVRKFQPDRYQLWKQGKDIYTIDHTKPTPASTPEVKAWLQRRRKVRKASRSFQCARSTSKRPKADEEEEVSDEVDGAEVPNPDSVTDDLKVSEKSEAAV
Arrestin-AP2 inh – inhibitors of human beta-arrestin and AP2 interaction. AID 504490. actives 0.31% (n = 340,000). FITC-arrestin peptide / GST-AP2 beads, flow cytometry; AP2 beta2 appendage carries R879A mutation. inhibition, % at 10 µM;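 active means inhibition above a set limit, near 3 SD of compounds lacking own fluorescence, cut at about 54% in these data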;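 further: plate controls were DMSO wells for no effect and 5 µM unlabelled arrestin peptide for full effect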
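System: GST-AP2 R879A bound to glutathione beads, E. coli-expressed. Also added: 50 nM FITC-arrestin peptide. Schedule: compound with beads 12 min RT, then probe 1 h RT. Signal: bead flow cytometry, FITC channel. Read-out basis: percent response.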
Arr-AP2 CP1 – human beta-arrestin and AP2 interaction inhibition, cherry pick | AID 504908 | actives 2% (n = 1,300) | GST-AP2 beads, FITC arrestin peptide binding, flow cytometry; GST-fused beta2-adaptin appendage, R879A mutant | inhibition, % at 10 µM | shares compounds with Arrestin-AP2 inh;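 active means inhibition above a set limit, roughly 3 SD of non-fluorescent compound noise, cut at about 38% in these data; inactive means inhibition at or below that limit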;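 further: loss of bead fluorescence from 50 nM FITC arrestin peptide bound to appendage; 0% = negative control wells and 100% = excess unlabelled arrestin peptide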
GST-FITC bead – GST-GSH bead binding interference, counter-screen | shares compounds with Arrestin-AP2 inh | GST-fluorescein binding to GSH beads, fluorescence | inhibition, % at 10 µM | actives 2% (n = 1,300) | AID 588338;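 active means inhibition above 50%, about 3 SD of the inhibition seen with non-fluorescent compounds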;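 further: fluorescein maleimide labelled GST captured on 4 micron glutathione beads; higher means more loss of bead fluorescence from quenching or blocked binding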
Starred values were filed as active, the others as inactive; ? = inconclusive; / = no result given; ! = a repeat was not active. Compounds with a hit are over-represented: about 1.1% of the library has one in this group of screens.

SMILES	SENP1 FRET inh	FAS TE block	JMJD2C inh	Arrestin-AP2 inh	others
COc1ccc(Br)cc1CN1CCN(CCO)CC1	0.6	-5.1	4.5	23.8
COCc1cc(OC(=O)N(C)C)nc2c1c(C)nn2C	3.8	-6.7	62.8*	7.9
C=CCN1C(=O)/C(=C\c2ccc(N3CCOCC3)o2)C(=O)NC1=S	40.0*	-9.2	1.7	-39.8
CCOC(=O)N1CCC(NC(=O)CCc2nc(C3=CCN(C)CC3)no2)CC1	-4.6	-1.9	52.8*	12.0
CN1C(=O)N(C)C(=O)C2(Cc3cc(NC(=O)c4ccccc4Cl)ccc3N3CCCC32)C1=O (configuration not stated)	-31.0	-5.5	3.1	56.2*	Arr-AP2 CP1=4.7;GST-FITC bead=-2.2
Cc1cccc(N2C(=O)NC(=O)/C(=C/c3ccc([N+](=O)[O-])o3)C2=O)c1	/	/	55.4*	/
C[N+]12CCC(CC1)C(=C(c1ccccc1)c1ccccc1)C2	-0.2	-12.4	-0.4	66.0*	Arr-AP2 CP1=-15.1;GST-FITC bead=-8.1
CN1CCN(c2ccc([N+](=O)[O-])c3no[n+]([O-])c23)CC1	83.7*	-11.7	2.5	-12.5
O=c1c2ccccc2[se]n1-c1ccccc1	-1.1	-3.5	-11.9	92.2*	Arr-AP2 CP1=124.9*!;GST-FITC bead=46.3
Cc1nc2c(=O)n(C)c(=O)nc-2n(C)n1	48.8*	7.7	91.9*	-2.3
c1ccc(C(c2ccccc2)c2ccncc2)cc1	-0.8	-10.4	/	-1.1
CN1C(=O)/C(=C\c2ccc(N3CCCCCC3)cc2)C(=O)NC1=S	-20.7	-7.2	3.7	15.2
CC(C)(C)n1nnnc1C(CCc1ccccc1)N1CCC2(CC1)C(=O)NCN2c1ccccc1 (configuration not stated)	-0.1	25.6	/	/
CCCC12CN3CC(CCC)(CN(C1)C3c1ccccn1)C2=O (configuration not stated)	-0.8	-2.3	8.4	4.9
OC(c1cccc(Cl)c1)(c1cccc(Cl)c1)C1CN2CCC1CC2 (configuration not stated)	2.9	1.5	-2.6	0.7
COc1cc(Br)cc(CN2CCN(C)CC2)c1O	1.6	-9.2	58.9*	5.9
O=C(c1ccc(Cl)cc1)C12CN3CN(CN(C3)C1)C2	-0.1	-10.6	6.6	105.5*	Arr-AP2 CP1=-2.6;GST-FITC bead=-1.9
CN1CCN(c2ccc(N)cc2Cl)CC1	9.3	-6.2	5.2	59.3*	Arr-AP2 CP1=17.0;GST-FITC bead=52.2*
CN1C(=O)C(Cc2ccsc2)C(=O)N(C)C1=O	-0.1	-6.2	73.9*	9.9
C=C(C)C(Cc1c(OC)ccc(C(=O)/C=C/c2ccc(O)cc2)c1O)OO (configuration not stated)	15.8	3.1	/	17.0
CCOC(=O)c1c(/N=C/c2c(O)n(-c3ccc(F)cc3)c(=S)[nH]c2=O)sc2c1CCCC2	-8.1	-28.1	0.3	41.2
CN1C(=O)/C(=C/c2ccc(N3CCCCCC3)o2)C(=O)NC1=S	81.4*	-7.2	10.5	3.6
O=C(NCCO)c1nsnc1NCCCl	1.7	-7.0	-18.7	57.7*	Arr-AP2 CP1=3.5;GST-FITC bead=-6.2
Cc1ccc2nc3c(cc2c1)CC1(C(=O)N(C)C(=O)N(C)C1=O)C1CCCCN31 (configuration not stated)	-4.0	3.4	55.5*	-0.9
CCOc1cc2c(cc1OCC)-n1cccc1C(c1ccc(OC)cc1)NC2 (configuration not stated)	3.8	-2.0	-2.0	36.9
SMILES	SENP1 FRET inh	FAS TE block	JMJD2C inh	Arrestin-AP2 inh	others
CCOC(=O)c1c(/N=C/c2c(O)n(-c3ccccc3F)c(=S)[nH]c2=O)sc2c1CCCC2	9.1	-100.9	-2.9	84.2*	Arr-AP2 CP1=13.9;GST-FITC bead=23.9
CC(=O)OC1CC(OC2C(O)CC(OC3C(O)CC(OC4CCC5(C)C(CCC6C5CC(O)C5(C)C(C7=CC(=O)OC7)CCC65O)C4)OC3C)OC2C)OC(C)C1OC1OC(CO)C(O)C(O)C1O (configuration not stated)	1.5	-1.6	/	-35.1
Cc1cccnc1-n1c(C)nc2ccccc2c1=O	1.3	-6.3	0.4	10.0
O=c1c2ccccc2nc(/C=C/c2ccccc2O)n1-c1ccccc1O	49.2*	-29.0	-10.5	36.7
Cc1ccc2nc3c(cc2c1)CC1(C(=O)N(C)C(=O)N(C)C1=O)C1COCCN31 (configuration not stated)	-1.8	-1.2	14.2	3.4
CC[N+]12CCC(CC1)C(=C(c1ccccc1)c1ccccc1)C2	2.3	-14.9	-6.8	12.3
Cc1nc2cc(OC(=O)N(C)Cc3cccc(-c4ccncc4)c3)ccc2s1	-0.7	-2.6	/	/
CCN1/C(=C/C=C/C2=[N+](CC)c3ccccc3C2(C)C)C(C)(C)c2ccccc21	76.5*	-138.2	/	/
CCOc1ccc(N2C(=O)NC(=O)/C(=C\c3ccc(N4CCCCC4)o3)C2=O)cc1	24.2	-14.4	18.6	-10.8
Cc1cccc(N2C(=O)NC(=O)/C(=C\C=C\c3ccco3)C2=O)c1	-34.9	-4.6	0.8	23.6
CCC1CN2CCc3cc(OC)c(OC)cc3C2CC1CC1NCCc2c1[nH]c1ccc(O)cc21 (configuration not stated)	-10.0	-4.4	/	-25.4
CCN1CCN(c2ccc([N+](=O)[O-])cc2C=C2C(=O)NC(=O)NC2=O)CC1	2.9	-6.5	56.8*	15.8
CN1C(=O)/C(=C\c2ccc(N3CCCCC3)o2)C(=O)NC1=S	87.8*	-8.2	10.0	-9.0
CC1Oc2cc3c(-c4c(O)cc(O)c5c(O)c6c(cc45)OC(C)C(C)C6=O)c(O)cc(O)c3c(O)c2C(=O)C1C (configuration not stated)	65.2*	22.2	11.2	7.0
CN(C)CCN(CC1CCCN(Cc2ccccc2F)C1)C(=O)Cc1c(F)cccc1F (configuration not stated)	-1.3	0.5	-0.8	-5.5
C=CCN1C(=O)NC(=O)/C(=C/c2ccc(OC)c(CSc3ccccn3)c2)C1=O	-2.2	-4.1	41.5	3.4
CC(C)NS(=O)(=O)c1ccc(OCC(=O)N2CCN(Cc3ccc4c(c3)OCO4)CC2)c(Cl)c1	2.3	50.4*	2.6	6.5
O=c1c2ccccc2nc(/C=C/c2ccccc2F)n1-c1ccccc1O	1.6	5.7	-10.7	9.2
O=c1c2ccccc2nc(-c2ccccc2)n1-c1ccccc1	2.9	1.1	7.2	-3.6
COc1cc(N2CCOCC2)ccc1/C=C1\C(=O)NC(=O)N(Cc2ccc3c(c2)OCO3)C1=O	-1.3	-2.3	6.1	13.0
CC(=O)N1CCN(c2ccc([N+](=O)[O-])cc2C=C2C(=O)NC(=O)NC2=O)CC1	5.1	-8.6	?	-5.9

Screening results from PubChem BioAssay.
